Measured values published in ChEMBL document CHEMBL1127529, “Antipsoriatic anthrones with modulated redox properties. 2. Novel derivatives of chrysarobin and isochrysarobin--antiproliferative activity and 5-lipoxygenase inhibition” (J Med Chem, 1994).

Columns and labels:
HaCaT = experiment: Antiproliferative activity against HaCaT cells; type: functional, cell-based; settings: Homo sapiens
In short: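 HaCaT human keratinocytes were kept in DMEM with 10% FCS, penicillin and streptomycin at 37 °C under 8% CO2. After 48 h the cells were detached with trypsin/EDTA and counted by phase-contrast microscopy.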

[1] = Partition coefficient (logP) (HPLC); type: physicochemical; settings: octanol/water
In short: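 Reversed-phase HPLC with MeOH/water/HOAc (77-23-0.1) as eluant, adjusted to pH 5.5 with concentrated NH3.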

Liposome = experiment: Inhibition of 2,2'-azobis(2-aminopropane)hydrochloride (AAPH) induced lipid peroxidation in bovine brain phospholipid liposomes; type: functional, subcellular, Bos taurus
[2] = Reducing activity against 2,2-diphenyl-1-picrylhydrazyl (DPPH) with equimolar compound; type: functional
In short: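 Test compound and DPPH, each 10⁻⁴ M in acetone/PBS (1-1 v/v), mixed 1 mL + 1 mL. DPPH reduction followed spectrophotometrically at 516 nm. Reciprocal DPPH concentration plotted against time gave straight lines, and second-order rate constants (M⁻¹ s⁻¹) were taken from the slopes. Values are means, N = 3-6. Highly reactive compounds gave approximate values only.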

[3] = Deoxyribose degradation as a measure of hydroxy radical formation.; type: functional
In short: (§1)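 2-Deoxy-D-ribose (2 mM) was incubated with FeCl3 (0.1 mM) and compound (75 μM) in KH2PO4-KOH buffer pH 7.4 (30 mM) for 2 h at 37 °C with shaking. TBA-reactive material was read at 532 nm. Result is µmol malondialdehyde per mmol deoxyribose.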

[4] = biological target: T1, Arachidonate 5-lipoxygenase (Bos taurus, UniProt Q9BEG3); experiment: Inhibition of 5-lipoxygenase in bovine polymorphonuclear leukocytes; type: cell-based
T1 sequence (Q9BEG3 whole entry): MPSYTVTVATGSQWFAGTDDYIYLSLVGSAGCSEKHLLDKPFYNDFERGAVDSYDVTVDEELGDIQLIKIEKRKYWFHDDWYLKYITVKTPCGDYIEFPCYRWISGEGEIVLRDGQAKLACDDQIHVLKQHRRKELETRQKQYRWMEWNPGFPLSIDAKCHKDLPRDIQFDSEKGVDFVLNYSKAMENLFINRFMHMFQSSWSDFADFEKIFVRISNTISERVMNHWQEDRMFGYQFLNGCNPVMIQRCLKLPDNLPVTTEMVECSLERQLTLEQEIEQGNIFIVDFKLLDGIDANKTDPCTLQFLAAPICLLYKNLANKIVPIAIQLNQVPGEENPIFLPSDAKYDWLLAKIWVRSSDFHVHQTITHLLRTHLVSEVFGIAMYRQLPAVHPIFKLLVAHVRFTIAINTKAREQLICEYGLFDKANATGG
In short: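 Bovine PMNL (10^7 cells/mL) were stimulated with Ca-ionophore. Compound was preincubated for 15 min at 37 °C.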

[5] = Deoxyribose degradation assay as hydroxy radical formation; type: functional; in short: as §1

Structure (SMILES) | IC50 (HaCaT) | logP [1] | IC50 (Liposome) | kDPPH [2] | DD (uM of MDA mM-1) [3] | IC50 [4] | DD (uM of MDA mM-1) [5]
O=C1c2c(O)cccc2Cc2ccc(CCCc3ccc(O)cc3)c(O)c21 | 0.4 µM | 5.27 | 50 µM | > 100 M⁻¹ s⁻¹ | < 0.15 | 2 µM | 
O=C1c2c(O)cccc2Cc2ccc(Cc3ccccc3)c(O)c21 | > 5 µM | 5.61 | 98 µM | 11.2 M⁻¹ s⁻¹ | < 0.25 | > 30 µM | 
O=C1c2c(O)cccc2Cc2ccc(CCc3ccccc3)c(O)c21 |  | 6.23 | 110 µM | 16.1 M⁻¹ s⁻¹ | < 0.15 | > 30 µM | 
COc1c(OC)c(OC(C)=O)c2cc(Cl)ccc2c1OC(C)=O [LONAPALENE] | 3.2 µM |  | > 50 µM |  |  |  | < 0.15
O=C1c2c(O)cccc2Cc2cc(Cc3ccc(O)cc3)cc(O)c21 | 0.4 µM | 4.52 | 14 µM | 12.6 M⁻¹ s⁻¹ |  | > 30 µM | 0.27
COc1ccc(OC)c(Cc2cc(O)c3c(c2)Cc2cccc(O)c2C3=O)c1 | 0.2 µM | 5.17 |  | 14.8 M⁻¹ s⁻¹ | 0.51 | > 30 µM | 
COc1ccc(Cc2cc(O)c3c(c2)Cc2cccc(O)c2C3=O)cc1 | 0.3 µM | 5.3 | 33 µM | 11.2 M⁻¹ s⁻¹ | < 0.15 | > 30 µM | 
COC(=O)c1ccc(Cc2ccc3c(c2O)C(=O)c2c(O)cccc2C3)cc1 |  | 5.34 |  | 10.4 M⁻¹ s⁻¹ | < 0.25 | > 30 µM | 
O=C(O)c1ccc(Cc2ccc3c(c2O)C(=O)c2c(O)cccc2C3)cc1 |  | 4.1 | 62 µM | 9.9 M⁻¹ s⁻¹ | < 0.25 |  | 
COc1ccc(C(=O)c2cc(O)c3c(c2)Cc2cccc(O)c2C3=O)cc1 | 1.7 µM | 4.83 |  | > 100 M⁻¹ s⁻¹ | 0.98 | > 30 µM | 
CC(Cc1ccc(O)c(O)c1)C(C)Cc1ccc(O)c(O)c1 (stereo unspecified) [NORDIHYDROGUAIARETIC ACID] |  |  | 2 µM |  |  |  | 
COc1ccc(OC)c(Cc2ccc3c(c2O)C(=O)c2c(O)cccc2C3)c1 |  | 5.72 | > 200 µM | > 100 M⁻¹ s⁻¹ | < 0.15 | > 30 µM | 
COc1ccccc1Cc1ccc2c(c1O)C(=O)c1c(O)cccc1C2 |  | 5.62 |  | 12 M⁻¹ s⁻¹ | < 0.25 | > 30 µM | 
O=C1c2c(O)cccc2Cc2ccc(Cc3ccc(O)cc3O)c(O)c21 | 1.5 µM | 3.68 | 16 µM | > 100 M⁻¹ s⁻¹ | 0.34 | 5 µM | 
COc1ccc(CCCc2ccc3c(c2O)C(=O)c2c(O)cccc2C3)cc1 | > 5 µM | 6.46 |  | 14 M⁻¹ s⁻¹ | < 0.15 | 30 µM | 
COC(=O)c1ccccc1Cc1ccc2c(c1O)C(=O)c1c(O)cccc1C2 |  | 5.24 |  | 11.4 M⁻¹ s⁻¹ | < 0.15 | > 30 µM | 
O=C1c2c(O)cccc2Cc2ccc(CCCCc3ccccc3)c(O)c21 |  | 6.81 | 112 µM | 10.4 M⁻¹ s⁻¹ | < 0.15 | > 30 µM | 
O=C1c2c(O)cccc2Cc2cc(Cc3ccc(O)cc3O)cc(O)c21 | 0.5 µM | 3.67 | 16 µM | 39.3 M⁻¹ s⁻¹ |  | 7 µM | 3.26
COc1ccc(Cc2cc(O)c3c(c2)Cc2cccc(O)c2C3=O)c(OC)c1 | 0.4 µM | 5.34 | > 200 µM | 10.3 M⁻¹ s⁻¹ | 0.32 | > 30 µM | 
O=C1c2c(O)cccc2Cc2ccc(Cc3ccc(Cl)cc3)c(O)c21 |  | 5.98 | 150 µM | 19.3 M⁻¹ s⁻¹ | < 0.15 | > 30 µM | 

Structure (SMILES) | IC50 (HaCaT) | logP [1] | IC50 (Liposome) | kDPPH [2] | DD (uM of MDA mM-1) [3] | IC50 [4] | DD (uM of MDA mM-1) [5]
O=C1c2c(O)cccc2Cc2ccc(CCCc3cc(O)c(O)c(O)c3)c(O)c21 | 0.5 µM | 3.96 | 5 µM | > 100 M⁻¹ s⁻¹ | 2.97 | 0.6 µM | 
O=C(c1ccccc1)c1cc(O)c2c(c1)Cc1cccc(O)c1C2=O |  | 4.83 | 40 µM | > 100 M⁻¹ s⁻¹ | 1.97 | > 30 µM | 
O=C1c2c(O)cccc2Cc2cc(Cc3cc(O)ccc3O)cc(O)c21 | 0.4 µM | 3.2 | 3 µM | > 100 M⁻¹ s⁻¹ | 1.74 |  | 
Cc1ccc(C(=O)c2cc(O)c3c(c2)Cc2cccc(O)c2C3=O)cc1 |  | 5.14 | 40 µM | > 100 M⁻¹ s⁻¹ | 1.01 | > 30 µM | 
O=C1c2c(O)cccc2Cc2ccc(Cc3ccc(C(F)(F)F)cc3)c(O)c21 | > 5 µM | 5.92 |  | 3.7 M⁻¹ s⁻¹ | < 0.15 | > 30 µM | 
O=C1c2c(O)cccc2Cc2cc(Cc3ccc(O)c(O)c3)cc(O)c21 | 0.5 µM | 3.88 | 4 µM | > 100 M⁻¹ s⁻¹ | 0.41 | 2 µM | 
O=C1c2c(O)cccc2Cc2cc(Cc3ccccc3)cc(O)c21 |  | 5.29 | 64 µM | 18.1 M⁻¹ s⁻¹ | < 0.25 | > 30 µM | 
O=C1c2c(O)cccc2Cc2ccc(CCCc3ccccc3)c(O)c21 | > 5 µM | 6.44 | 67 µM | 11.1 M⁻¹ s⁻¹ | 0.56 | 11 µM | 
COc1ccc(Cc2ccc3c(c2O)C(=O)c2c(O)cccc2C3)cc1OC |  | 5.79 |  | > 100 M⁻¹ s⁻¹ | < 0.15 | > 30 µM | 
O=C(c1ccccc1)c1ccc2c(c1O)C(=O)c1c(O)cccc1C2 | 1.6 µM | 4.47 | 43 µM | > 100 M⁻¹ s⁻¹ | 2.68 | 18 µM | 
O=C1c2c(O)cccc2Cc2ccc(Cc3ccc(O)cc3)c(O)c21 | 0.8 µM | 4.66 | 43 µM | > 100 M⁻¹ s⁻¹ | 0.38 | 7 µM | 
O=C1c2c(O)cccc2Cc2ccc(Cc3ccc(O)c(O)c3)c(O)c21 | 0.4 µM | 4.01 |  | > 100 M⁻¹ s⁻¹ | 1.82 | 4 µM | 
COc1cc(CCCc2ccc3c(c2O)C(=O)c2c(O)cccc2C3)cc(OC)c1OC | 2 µM | 5.64 |  | > 100 M⁻¹ s⁻¹ | < 0.15 | 6 µM | 
O=C1c2c(O)cccc2Cc2ccc(Cc3ccccc3O)c(O)c21 | 0.7 µM | 4.67 | 25 µM | > 100 M⁻¹ s⁻¹ | 0.35 | 5 µM | 
O=C1c2c(O)cccc2Cc2ccc(Cc3cc(O)ccc3O)c(O)c21 | 0.7 µM | 3.33 | 7 µM | > 100 M⁻¹ s⁻¹ | 1.46 | 0.9 µM | 
COc1ccc(Cc2ccc3c(c2O)C(=O)c2c(O)cccc2C3)cc1 |  | 5.62 |  | 11.3 M⁻¹ s⁻¹ | < 0.25 | > 30 µM | 
Cc1ccc(Cc2ccc3c(c2O)C(=O)c2c(O)cccc2C3)cc1 |  | 6.04 |  | 8.5 M⁻¹ s⁻¹ |  | > 30 µM | < 0.25
COc1ccc(Cc2ccc3c(c2O)C(=O)c2c(O)cccc2C3)c(OC)c1 | > 5 µM | 5.04 |  | > 100 M⁻¹ s⁻¹ | < 0.15 | > 30 µM | 
O=C1c2c(O)cccc2Cc2ccc(Cc3cccc(Oc4ccccc4)c3)c(O)c21 |  | 6.35 |  | 6.4 M⁻¹ s⁻¹ | < 0.15 | > 30 µM | 
O=C(O)c1ccccc1Cc1ccc2c(c1O)C(=O)c1c(O)cccc1C2 | > 5 µM | 4.48 | 42 µM | 16.9 M⁻¹ s⁻¹ | 1.2 | 4 µM | 
